Format in all cases: functional, Mus musculus
Assay [1] in a line: Induction of immune response of T-cell HD13.9 hybridoma in presence of antigen-presenting spleen cells expressing Aq assessed as drug concentration required to induce IL2 secretion after 24 hrs by ELISA. The method, boiled down: (§1)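 5 × 10⁴ hybridoma cells co-cultured with 5 × 10⁵ syngeneic spleen cells and glycopeptide at 0, 0.00128, 0.0064, 0.032, 0.16, 0.8, 4, 20 µM for 24 h. Supernatant frozen, then IL-2 measured by sandwich ELISA (rat anti-mouse IL-2 capture and biotin detection, DELFIA read-out) against a recombinant mouse IL-2 standard. Score is the lowest concentration giving IL-2 at 6% of the maximal response to the native CII259-273 glycopeptide reference.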
On the technique in general: In an ELISA, binding on a coated surface is turned into a signal by an enzyme label.

Assay [2] is described as follows: Induction of immune response of T-cell HD13.10 hybridoma in presence of antigen-presenting spleen cells expressing Aq assessed as drug concentration required to induce IL2 secretion after 24 hrs by ELISA. The method, boiled down:
as §1

Assay [3] is described as follows: Induction of immune response of T-cell HNC.1 hybridoma in presence of antigen-presenting spleen cells expressing Aq assessed as drug concentration required to induce IL2 secretion after 24 hrs by ELISA. The method, boiled down: as §1
A short description of assay [4]: Induction of immune response of T-cell HCQ.2 hybridoma in presence of antigen-presenting spleen cells expressing Aq assessed as drug concentration required to induce IL2 secretion after 24 hrs by ELISA. Summed up:
as §1

Assay [5] is described as follows: Induction of immune response of T-cell HCQ.3 hybridoma in presence of antigen-presenting spleen cells expressing Aq assessed as drug concentration required to induce IL2 secretion after 24 hrs by ELISA. The method, boiled down:
as §1

Assay [6] in a line: Induction of immune response of T-cell HCQ.6 hybridoma in presence of antigen-presenting spleen cells expressing Aq assessed as drug concentration required to induce IL2 secretion after 24 hrs by ELISA. Summed up:
as §1

Assay [7] is described as follows: Induction of immune response of T-cell HMIR.2 hybridoma in presence of antigen-presenting spleen cells expressing Aq assessed as drug concentration required to induce IL2 secretion after 24 hrs by ELISA. Summed up:
as §1

The nature of assay [8]: Induction of immune response of T-cell 22a1-7E hybridoma in presence of antigen-presenting spleen cells expressing Aq assessed as drug concentration required to induce IL2 secretion after 24 hrs by ELISA. Summed up:
as §1

This passage reports Activity results from ChEMBL document CHEMBL1138239, “Probing molecular interactions within class II MHC Aq/glycopeptide/T-cell receptor complexes associated with collagen-induced arthritis” (2007).

*1 amine or outer side, *2 acyl side, *3 side chain or, on linkers, in order; H or OH if unused. Where a SMILES comes first, the peptide text is derived from it. [ ]: non-standard residue; d: D form. X4 = NC[C@@H](CC[C@H](N[*:1])C(=O)[*:2])O[C@@H]1O[C@H](CO)[C@H](O)[C@H](O)[C@H]1O; X2 = C[C@H](N[*:1])C(=O)CCC(=O)[*:2]; X5 = C[C@@H](/C=C/CC(=O)[*:2])N[*:1]

For the compound `CC[C@H](C)[C@H](NC(=O)CN)C(=O)N[C@@H](C)C(=O)CCC(=O)N[C@@H](Cc1ccccc1)C(=O)N[C@@H](CC[C@H](CN)O[C@@H]1O[C@H](CO)[C@H](O)[C@H](O)[C@H]1O)C(=O)NCC(=O)N[C@@H](CCC(=O)O)C(=O)N[C@@H](CCC(N)=O)C(=O)NCC(=O)N1CCC[C@H]1C(=O)N[C@@H](CCCCN)C(=O)NCC(=O)N[C@@H](CCC(=O)O)C(=O)N[C@H](C(=O)O)[C@@H](C)O` (H-GI[X2]F[X4]GEQGPKGET-OH), the Activity in assay [1] was found to be 0.8 µM; in assay [2], 0.8 µM; in assay [3] it was 4 µM; in assay [4], 0.8 µM; in assay [5], 0.8 µM; in assay [6], 0.8 µM. Further, the Activity in assay [7] and in assay [8] was 4 µM each time.
For the compound `CC[C@H](C)[C@H](NC(=O)CN)C(=O)N[C@@H](C)/C=C/CC(=O)N[C@@H](Cc1ccccc1)C(=O)N[C@@H](CC[C@H](CN)O[C@@H]1O[C@H](CO)[C@H](O)[C@H](O)[C@H]1O)C(=O)NCC(=O)N[C@@H](CCC(=O)O)C(=O)N[C@@H](CCC(N)=O)C(=O)NCC(=O)N1CCC[C@H]1C(=O)N[C@@H](CCCCN)C(=O)NCC(=O)N[C@@H](CCC(=O)O)C(=O)N[C@H](C(=O)O)[C@@H](C)O` (H-GI[X5]F[X4]GEQGPKGET-OH), the Activity in assay [4], in assay [5] and in assay [6] was 20 µM throughout.
